Screening results as filed in PubChem.
The list is not random: actives were taken first. Their share in the collection is about 2.3%.
TRPC4 agonist – opens the mouse TRPC4 cation channel | B-score at 10 µM | hit rate 0.49% among 310,000 | HEK293 TRPC4beta/mu-opioid, Fluo4 calcium fluorescence; hits give high values | AID 2237 | Q9QUQ5;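 active = B-score above 5 SD of library B-scores, and initial fluorescence ratio not above library mean plus 5 SD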;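 also: positive B-score marks a calcium rise read as TRPC4 activation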
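System – HEK293 cells stably co-expressing mouse TRPC4beta and mu-opioid receptor · Signal – Fluo4 calcium-sensitive dye fluorescence, kinetic, 1 Hz baseline · Benchmarks – buffer (low) and maximal DAMGO (high) · Read-out – B score of integrated fluorescence ratio per well · Incubation – dye loading 45 min room temperature, 110 s kinetic read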
TRPC6 activator – mouse TRPC6 channel activation; hit rate 0.13% among 310,000; HEK293-TRPC6 membrane potential dye fluorescence; hits give high values; B-score at 10 µM; AID 2550;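 active = B-score of the integrated fluorescence ratio above library mean plus 3 SD, and starting fluorescence ratio within library mean plus 5 SD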;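 also: higher score means more depolarization so channel activation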
TRPC4 potent – TRPC4 (mouse) allosteric potentiation. Q9QUQ5. HEK293 TRPC4beta/mu-opioid, DAMGO EC20, Fluo-4 Ca2+ flux; hits give high values. B-score at 10 µM. hit rate 0.42% among 310,000;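 active = B-score of calcium response area above 5 SD of library B-scores, with initial fluorescence ratio within 5 SD of library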
TRPC6 inh – inhibitors of mouse TRPC6 channel; hit rate 1.1% among 310,000; AID 2553; B-score at 10 µM; HEK293-TRPC6, membrane potential dye, ACh-evoked depolarization; hits give low values; Q61143;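 active = B-score under library mean minus 3 SD, initial fluorescence not abnormally high, positive integrated signal ratio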;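 also: B-score derived from integrated fluorescence ratio over the kinetic read; more negative B-score means stronger inhibition of depolarization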
TRPC4 block – TRPC4 (mouse) channel inhibition; hit rate 0.39% among 300,000; HEK293 TRPC4beta/mu-opioid, DAMGO-evoked Fluo4 calcium flux; hits give low values; Q9QUQ5; AID 2247; B-score at 10 µM;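 active = B-score over 3 SD under the library average, no early fluorescence shift, positive overall ratio signal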
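Assay system – HEK293 line stably carrying TRPC4beta and mu-opioid receptor · Doses – single dose · Detection – Fluo4 calcium-dye fluorescence, kinetic read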
TRPC4 sel inh 2 – mouse TRPC4 off-target activity of TRPC6 inhibitors, second screen | HEK293 TRPC4/MOR, membrane potential dye fluorescence; channel activated by saturating DAMGO dose | hit rate 42% among 920 | shares compounds with TRPC6 inh | AID 2776 | inhibition, % at 10 µM;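 active = compounds whose fluorescence signal differed from control wells by over 3 SD, either direction, in both duplicate plates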
TRPC4 spec – mouse TRPC4 off-target activity of TRPC6 inhibitors. shares compounds with TRPC6 inh. HEK293 TRPC4/mu-opioid, membrane potential fluorescence. activity change, negative = inhibition, % at 10 µM. hit rate 61% among 920;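 active = rise or fall in signal beyond 3 SD of buffer-only wells in both replicate plates, either sign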;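 also: integrated kinetic ratio of fluorescence range over baseline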
HEK293 MPD ctr 2-1 – second check of TRPC6 inhibitor effects in parental HEK293 cells. shares compounds with TRPC6 inh. parental HEK293 membrane potential dye fluorescence; maximal acetylcholine challenge after compound addition. signal change vs control, % at 10 µM. hit rate 31% among 920. AID 2779;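 active = membrane potential signal moving either way by over 3 SD of the maximum-effect control, in both duplicate plates, meaning non-specific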
HEK293 MPD ctr-1 – counter-screen for TRPC6 inhibitors: effect in parental HEK293 cells | shares compounds with TRPC6 inh | parental HEK293 membrane potential dye fluorescence | membrane potential signal change, % at 10 µM | hit rate 60% among 920 | AID 2780;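 active = membrane potential signal shifting up or down by more than 3 SD of buffer-only wells, on both duplicate plates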
HEK293 MPD ctr-2 – checks TRPC6 modulator effects in parental HEK293 cells; shares compounds with TRPC6 inh; membrane potential dye fluorescence; membrane potential signal change, % at 10 µM; hit rate 51% among 2,400;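 active = membrane potential signal moves up or down beyond 5 SD from buffer-only wells, on both duplicate plates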
HEK293 MPD ctr 2-2 – parental HEK293 nonspecific activity of TRPC6 modulators, second screen; shares compounds with TRPC6 inh; hit rate 14% among 2,400; inhibition, % at 10 µM; membrane potential dye fluorescence; after compound, maximal acetylcholine stimulation; AID 488926;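 active = membrane potential signal drops by more than 5 SD from the mean control signal, in both duplicate plates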
TRPC4/MOR mod – tests whether TRPC6 modulators also affect mouse TRPC4. shares compounds with TRPC6 inh. hit rate 69% among 2,400. HEK293 TRPC4/mu-opioid, membrane potential fluorescence. percent change from control (negative = decrease, positive = increase), % at 10 µM;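 active = membrane potential signal moved up or down beyond 5 SD of buffer control wells, in both duplicate plates, actives on both sides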
TRPC4 ctr inh 2 – second check of whether TRPC6 modulators also affect mouse TRPC4; shares compounds with TRPC6 inh; HEK293 TRPC4/mu-opioid, membrane potential dye fluorescence; stimulated with maximal-effect DAMGO; inhibition, % at 10 µM; hit rate 55% among 2,400;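 active = drop in membrane potential signal beyond 5 SD of the control wells in both duplicate plates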;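 also: TRPC4 counter screen for TRPC6 hits run under conditions tuned for TRPC6 not TRPC4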
TRPC6 inh conf – confirmation of mouse TRPC6 inhibitors; HEK293-TRPC6, membrane potential dye, ACh-evoked depolarization; shares compounds with TRPC6 inh; AID 488960; hit rate 43% among 3,300; inhibition, % at 10 µM;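 active = fluorescence ratio falls more than 5 SD below the full-stimulation control mean, in both duplicate runs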;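 also: integrated fluorescence ratio of peak minus minimum over baseline after agonist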
TRPC6 act conf – mouse TRPC6 activator confirmation | shares compounds with TRPC6 inh | HEK293-TRPC6 membrane potential dye fluorescence, FDSS | activation, % at 10 µM | hit rate 11% among 2,800 | AID 488961;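 active = ratio signal rise beyond 5 SD above unstimulated control wells' mean, seen in both duplicate runs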
Of the large screens only hits and unclear results are named; the others gave an inactive call (follow-up assays come after a bar, where shown).

CCC(C)(C)n1nnnc1C(c1cc2cc3c(cc2[nH]c1=O)OCO3)N1CCCCC1 (configuration not stated)	TRPC6 inh -5.9 | HEK293 MPD ctr-2 inactive | HEK293 MPD ctr 2-2 inactive | TRPC4/MOR mod inactive | TRPC4 ctr inh 2 inactive | TRPC6 inh conf inactive
COc1cc(OC)cc(Oc2ccc(S(=O)(=O)N3CCCCC3)cc2[N+](=O)[O-])c1	none
Cc1cccc(N/C(N)=N/c2nc(C)cc(C)n2)c1	none
CC(C)COc1ccc(S(=O)(=O)NNC(=O)c2cc3ccccc3o2)cc1	none
Cc1cc(OC(C)C(=O)Nc2ccncc2)ccc1Cl (configuration not stated)	none
O=c1c2ccccc2ncn1-c1ccc([N+](=O)[O-])cc1[N+](=O)[O-]	none
CN1C(=S)N(c2cccnc2)C(=O)/C1=C\c1ccc(N(C)C)cc1	TRPC6 activator 13 | HEK293 MPD ctr-2 356% | HEK293 MPD ctr 2-2 inactive | TRPC4/MOR mod 108% | TRPC4 ctr inh 2 inactive | TRPC6 inh conf inactive | TRPC6 act conf 106%
COc1ccc(CNc2cccc3[nH]c(C(F)(F)F)nc23)cc1OC	none
OCCNc1nc(Nc2ccccc2)nc2ccccc12	TRPC6 inh -9.64 | TRPC4 sel inh 2 32.5% | TRPC4 spec -21.7% | HEK293 MPD ctr 2-1 inactive | HEK293 MPD ctr-1 -224.5% | TRPC6 inh conf 69.4% | TRPC6 act conf inactive
N#Cc1c(-n2cccc2/C=N/O)sc2c1CCCC2	TRPC6 inh -6.61 | TRPC4 sel inh 2 inactive | TRPC4 spec 20.3% | HEK293 MPD ctr 2-1 -30.0% | HEK293 MPD ctr-1 17.6% | TRPC6 inh conf 60.0%
Cc1cccn2c(=O)c3cc(C(=O)NCc4ccco4)c(=N)n(C4CCCCC4)c3nc12	TRPC6 inh -6.8 | HEK293 MPD ctr-2 -160% | HEK293 MPD ctr 2-2 inactive | TRPC4/MOR mod -38% | TRPC4 ctr inh 2 34% | TRPC6 inh conf inactive | TRPC6 act conf inactive
CC1(C(=O)OCC(=O)Nc2cccc(S(=O)(=O)NC3=NCCCCC3)c2)CC1(Cl)Cl (configuration not stated)	none
COc1cccc(OC)c1OCCNCC1COc2ccccc2O1 (configuration not stated)	TRPC6 inh -5.6 | HEK293 MPD ctr-2 144% | HEK293 MPD ctr 2-2 inactive | TRPC4/MOR mod 27% | TRPC4 ctr inh 2 38% | TRPC6 inh conf inactive
O=[N+]([O-])c1ccc(Oc2ccc(F)cc2)c2ccncc12	TRPC6 inh -5.06 | HEK293 MPD ctr-2 inactive | HEK293 MPD ctr 2-2 inactive | TRPC4/MOR mod inactive | TRPC4 ctr inh 2 inactive | TRPC6 inh conf inactive | TRPC6 act conf inactive
